# According to ChEMBL document CHEMBL1128245, “Dual-acting thromboxane receptor antagonist/synthase inhibitors: synthesis and biological properties of [2-substituted-4-(3-pyridyl)-1,3-dioxan-5-yl] alkenoic acids” (J Med Chem, 1995):
# Key:
# [1] = test system: Canis familiaris; test: Ex vivo TXA2 ([…]) antagonist activity was determined for U-46,619 induced aggregation (dose ratio) after 2 hr of oral dosing (1 mg/kg) in the dog; format: functional, Canis lupus familiaris
# In short: (§1)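 Dogs (n = 4) dosed orally, blood sampled at 2, 5, 8 and 24 h. Platelet-rich plasma aggregated with U46619 plus a predetermined threshold ADP concentration (about 0.4–1.2 × 10^-6 M), compared before vs after dosing to give a U46619 dose ratio. ">" marks the maximum achievable ratio at top U46619 (1 × 10^-4 M).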
# [2] = test system: Canis familiaris; test: Ex vivo TXA2 ([…]) antagonist activity was determined for U-46,619 induced aggregation (dose ratio) after 2 hr of oral dosing (3 mg/kg) in the dog; format: functional, Canis lupus familiaris; in short: as §1
# [3] = test system: Canis familiaris; test: Ex vivo TXA2 ([…]) antagonist activity was determined for U-46,619 induced aggregation (dose ratio) after 5 hr of oral dosing (1 mg/kg) in the dog; format: functional, Canis lupus familiaris; in short: as §1
# [4] = test system: Canis familiaris; test: Ex vivo TXA2 ([…]) antagonist activity was determined for U-46,619 induced aggregation (dose ratio) after 8 hr of oral dosing (1 mg/kg) in the dog; format: functional, Canis lupus familiaris; in short: as §1
# [5] = species: Homo sapiens; test: In vitro inhibition of U-46,619-induced aggregation of unwashed human platelets.; format: functional
# In short: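 Citrated (3.2%) human venous blood spun at 200g for 10 min. Platelet-rich plasma aggregated with U46619 with or without several antagonist concentrations.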
# [6] = test system: Rattus norvegicus; test: Ex vivo […] (TXA2 synthase) inhibitory activity after 1 hr of oral dosing (1 mg/kg) in the rat; format: functional
# In short: (§2)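 Rats (n = 6) gavaged, anesthetized, aortic blood taken at 1, 3 or 5 h after dosing. A blood aliquot was challenged with collagen and TXB2 measured by radioimmunoassay; expressed as % inhibition of TXA2 synthase (±SEM).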
# [7] = test system: Rattus norvegicus; test: Ex vivo […] (TXA2 synthase) inhibitory activity after 1 hr of oral dosing (3 mg/kg) in the rat; format: functional; in short: as §2
# [8] = test system: Rattus norvegicus; test: Ex vivo TXA2 ([…]) antagonist activity was determined for U-46,619 induced aggregation (dose ratio) after 1 hr of oral dosing (3 mg/kg) in the rat; format: functional
# In short: (§3)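 Conscious rats (n = 6) dosed by oral gavage, then anesthetized and bled from the abdominal aorta at 1, 3 or 5 h. Platelet-rich plasma aggregated with U46619 before and after dosing to give a U46619 dose ratio. ">" values mark the maximum dose ratio achievable at the top U46619 concentration (1 × 10^-4 M).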
# [9] = test system: Rattus norvegicus; test: Ex vivo TXA2 ([…]) antagonist activity was determined for U-46,619 induced aggregation (dose ratio) after 3 hr of oral dosing (5 mg/kg) in the rat; format: functional; in short: as §3
# [10] = target: T1, Thromboxane-A synthase (Homo sapiens, UniProt P24557); test: In vitro Inhibition of thromboxane synthase from human blood platelet microsomes
# T1 sequence (P24557 whole entry): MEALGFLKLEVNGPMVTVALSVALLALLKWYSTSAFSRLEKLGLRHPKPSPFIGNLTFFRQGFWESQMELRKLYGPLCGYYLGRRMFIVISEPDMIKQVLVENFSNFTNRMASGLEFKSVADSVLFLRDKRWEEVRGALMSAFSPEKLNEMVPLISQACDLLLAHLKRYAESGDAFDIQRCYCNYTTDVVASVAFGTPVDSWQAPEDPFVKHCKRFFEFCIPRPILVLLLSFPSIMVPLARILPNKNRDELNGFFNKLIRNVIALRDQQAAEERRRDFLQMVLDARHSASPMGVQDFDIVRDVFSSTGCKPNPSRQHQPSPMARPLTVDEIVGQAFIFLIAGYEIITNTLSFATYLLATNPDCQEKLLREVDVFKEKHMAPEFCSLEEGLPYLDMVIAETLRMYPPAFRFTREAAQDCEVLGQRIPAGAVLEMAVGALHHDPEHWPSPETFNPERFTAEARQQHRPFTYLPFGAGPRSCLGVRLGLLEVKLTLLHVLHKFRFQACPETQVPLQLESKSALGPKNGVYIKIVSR
# In short: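 Human blood platelet microsomes incubated with [1-14C]arachidonic acid with or without inhibitor. Conversion to labeled thromboxane B2 quantified radiochromatographically. n = 2.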
smiles,measurement,setting,value
Cc1ccc(OC(C)(C)C2OCC(C/C=C\CCC(=O)O)C(c3cccnc3)O2)c([N+](=O)[O-])c1 (stereo in doubt; 7x),Antagonist activity,[1],>506
same,Antagonist activity,[2],>321
same,Antagonist activity,[3],>506
same,Antagonist activity,[4],>506
same,pA2,[5],8.43
same,Inhibition,[6],61.8%
same,Inhibition,[7],90.8%
same,Antagonist activity,[8],>34
same,Antagonist activity,[9],>59
same,IC50,[10],19 nM
